# Experimental data: ChEMBL document CHEMBL1123419, “Synthesis and antiviral activity of sulfonamidobenzophenone oximes and sulfonamidobenzamides” (1986)
# Columns and labels:
# HeLa [1] = assay: Antiviral activity was measured against Hela cells injected with rhinovirus 26; format: functional, Homo sapiens
# Outline: (§1)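 Rhinovirus spectrum in Hela cells: infected cultures were kept 3 days at 33 °C, stained with crystal violet and examined microscopically for cytopathic effect. The end point was 50% inhibition.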
# Enterovirus = assay: Antiviral activity against rhinovirus 1A using plaque-inhibition assay; format: functional; conditions: read-out: ED50 (the source's name)
# Outline: (§2)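 Plaque reduction: confluent monolayers were infected with 100-200 PFU. Hela (Ohio) cells were used for rhinoviruses 10 and 1A and coxsackieviruses B4 and A9, CV-1 for poliovirus type 1 Mahoney, and LLC-MK2 for enterovirus 70. Cells were overlaid with 2.0% agar in MEM plus 4% FBS containing serial compound concentrations. Incubation was 37 °C for polio/coxsackie and 33 °C for rhino/enterovirus, with a neutral red (0.004%) second overlay. ED50 was taken from the dose-response curve.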
# Poliovirus 1 = assay: microbe, parasite or virus in culture; format: functional; conditions: Enterovirus C; read-out: ED50 (the source's name)
# HeLa [2] = assay: Antiviral activity was measured against Hela cells injected with coxsackie virus type B4; format: functional, Homo sapiens; outline: as §2
# CV-1 [3] = assay: Compound was evaluated for its failure of virucidal activity in poliovirus infected CV-1 cells at 0.5 ug/mL. virus titer 6.6*10e7 PFU/mL; format: functional, Cercopithecidae
# CV-1 [4] = assay: Compound was evaluated for its failure of virucidal activity in poliovirus infected CV-1 cells at 5 ug/mL. virus titer 7.1*10e7 PFU/mL; format: functional, Cercopithecidae
# HeLa [5] = assay: Antiviral activity was measured against Hela cells injected with rhinovirus 10; format: functional, Homo sapiens; outline: as §1
# CV-1 [6] = assay: Compound was evaluated for its failure of virucidal activity in poliovirus infected CV-1 cells at 50 ug/mL. virus titer 7.4*10e7 PFU/mL; format: functional, Cercopithecidae
# CV-1 [7] = assay: Chemotherapeutic index in CV-1 cells (chemotherapeutic index=50% cytotoxic dose/50% effective dose).; format: functional, Cercopithecidae
# Outline: (§3)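 Index = 50% cytotoxic dose / 50% plaque-inhibition dose. For cytotoxicity, 200 cells/mL in suspension were mixed with 10% FBS MEM carrying serial compound dilutions and incubated 7 days at 37 °C under 5% CO2. Colonies were stained with 1% crystal violet and counted, and the 50% cytotoxic dose was read from the dose-response curve.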
# HeLa [8] = assay: Antiviral activity was measured against Hela cells injected with rhinovirus 19; format: functional, Homo sapiens; outline: as §1
# HeLa [9] = assay: Antiviral activity was measured against Hela cells injected with coxsackie virus type A9; format: functional, Homo sapiens; outline: as §2
# HeLa [10] = assay: Antiviral activity was measured against Hela cells injected with rhinovirus 1A; format: functional, Homo sapiens; outline: as §1
# CV-1 [11] = assay: Compound was evaluated for chemotherapeutic index in CV-1 cells (chemotherapeutic index=50% cytotoxic dose/50% effective dose); format: functional, Cercopithecidae; outline: as §3
# CV-1 [12] = assay: Compound was evaluated for its failure of virucidal activity in poliovirus infected CV-1 cells at 0.5 ug/mL. virus titer 6.4*10e7 PFU/mL; format: functional, Cercopithecidae
# CV-1 [13] = assay: Effect on time of addiction in poliovirus infected CV-1 cells treated with 1 ug/mL of compound at 5 h. virus titer 4.3*10e9; format: functional, Cercopithecidae
# CV-1 [14] = assay: Effect on time of addiction in poliovirus infected CV-1 cells treated with 1 ug/mL of compound at 2 h. virus titer 5.0*10e8; format: functional, Cercopithecidae
# CV-1 [15] = assay: Effect on time of addiction in poliovirus infected CV-1 cells treated with 1 ug/mL of compound at 3 h. virus titer 1.6*10e9; format: functional, Cercopithecidae
# CV-1 [16] = assay: Effect on time of addiction in poliovirus infected CV-1 cells treated with 1 ug/mL of compound at 4 h. virus titer 3.1*10e9; format: functional, Cercopithecidae
# CV-1 [17] = assay: Effect on time of addiction in poliovirus infected CV-1 cells treated with 1 ug/mL of compound at 0 h. virus titer 4.8*10e8; format: functional, Cercopithecidae
# CV-1 [18] = assay: Effect on time of addiction in poliovirus infected CV-1 cells treated with 1 ug/mL of compound at 1 h. virus titer 3.6*10e8; format: functional, Cercopithecidae
# LLC-MK2 = assay: Antiviral activity was measured against LLC-MK2 cells injected with enterovirus 70; format: functional, Cercopithecidae; outline: as §2
# CV-1 [19] = assay: Compound was evaluated for its failure of virucidal activity in poliovirus infected CV-1 cells at 5 ug/mL. virus titer 7.6*10e7 PFU/mL; format: functional, Cercopithecidae
SMILES,ED50 (HeLa [1]) [µg/mL],EC50 (Enterovirus) [µg/mL],EC50 (Poliovirus 1) [µg/mL],ED50 (HeLa [2]) [µg/mL],ED50 (HeLa [5]) [µg/mL],Inhibition (CV-1 [6]) [%],Chemotherapeutic index (CV-1 [7]),ED50 (HeLa [8]) [µg/mL],ED50 (HeLa [9]) [µg/mL],ED50 (HeLa [10]) [µg/mL],also measured
CN(C)S(=O)(=O)Nc1ccc(C(=O)Nc2ccc(Br)cc2)cc1,0.68,0.26,0.3,4,0.42,0,600,0.6,5.2,0.68,Inhibition (CV-1 [3]): 12%; Inhibition (CV-1 [4]): 0%
CN(C)S(=O)(=O)Nc1cccc(/C(=N/O)c2cccc(N)c2)c1,,,0.7,,,,,,,,Chemotherapeutic index (CV-1 [11]): 66
CN(C)S(=O)(=O)Nc1ccc(C(=O)NCCCCc2ccccc2)cc1,0.13,0.13,0.09,0.42,0.09,0,18,0.12,0.4,0.12,Inhibition (CV-1 [12]): 10%; Inhibition (CV-1 [13]): 0%; Inhibition (CV-1 [14]): 87.8%; Inhibition (CV-1 [15]): 61%; Inhibition (CV-1 [16]): 24.4%; Inhibition (CV-1 [17]): 88.3%; Inhibition (CV-1 [18]): 91.2%; ED50 (LLC-MK2): 0.7 µg/mL; Inhibition (CV-1 [19]): 3%
